The source of these data is paper PMC5110371 (Nature chemical biology, 2016).

Data set [1] has as its target Enolase (Homo sapiens, UniProt P09104). The experiment in a line: Enolase enzymatic activity in vitro. The class given is biochemical.
The target of data set [2] is Enolase. The experiment in a line: Enolase enzymatic activity in vitro. It is filed as biochemical.
The target in another data set is Enolase 2 (Homo sapiens, UniProt P09104). The experiment in a line: Cellular thermal shift assay in intact D423 ENO2 glioma cells. It is filed as cell-based. The settings on record: 100 μM, without inhibitor ~65 °C. In outline: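 D423 glioma cells overexpressing ENO2, grown in DMEM with 10% FBS, treated one day with 100 μM test compound or vehicle. Trypsinized, PBS-washed, resuspended in PBS at 0.5 × 10^6 cells/mL, heated on a 50–90 °C gradient. Lysed with twice the volume of 20 mM Tris-HCl, 1 mM EDTA, 1 mM β-mercaptoethanol pH 7.4, plus one dry-ice freeze-thaw. Soluble ENO2 followed by immunoblotting.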

For the next data set, the system named is fungi. Particulars: cited from earlier work.
Data set [3] concerns the target T1, ENO2 (Homo sapiens, UniProt P09104). The experiment in a line: Ligand-induced thermal shift assay, lysates of D423 overexpressing ENO2. It is filed as binding. The settings on record: 1 μM inhibitor, cell lysates. In outline:
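Lysate in 20 mM Tris-HCl, 1 mM EDTA, 1 mM β-mercaptoethanol (pH 7.4), homogenised, sonicated and cleared at 20,000 g for 10 min. Diluted 1:100 in enolase buffer (10 mM KCl, 5 mM MgSO4, 100 mM triethanolamine, pH 7.4). Treated with 1 μM test compound or vehicle, heated at 50–90 °C for 3 min, recentrifuged. ENO2 in supernatant immunoblotted; band intensity plotted versus temperature.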

For data set [4], the system named is D423 ENO1-deleted glioma cells. The experiment in a line: Mass spectrometric determination of 3-PGA and PEP. It is filed as cell-based, human. Particulars: 10 μM and 25 μM, 72 hours. In outline: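 D423 ENO1-deleted glioma cells and isogenic ENO1-rescued controls were grown in DMEM with 10% FBS. They were treated with vehicle, 10 μM or 25 μM test compound for 72 h. Polar metabolites were extracted with 80% methanol at −80°C and quantified by mass spectrometry to give the 3-PGA/PEP ratio. Each bar is an independently treated culture; comparisons used unpaired two-tailed t-tests with Bonferroni correction.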

Data set [5] concerns the target Triosephosphate isomerase (Homo sapiens, UniProt P60174). The experiment in a line: Thermal shift assay, internal control Triosephosphate isomerase. It is filed as binding. Particulars: cell lysates. In outline: (§1)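 Lysates of D423 glioma cells overexpressing ENO1 or ENO2 were made in 20 mM Tris-HCl, 1 mM EDTA, 1 mM β-mercaptoethanol, pH 7.4, homogenised, sonicated and cleared at 20,000 g for 10 min. They were diluted 1:100 in enolase assay buffer (10 mM KCl, 5 mM MgSO4, 100 mM triethanolamine, pH 7.4), given test compound or vehicle, and heated 3 min at 50–90 °C. After 20,000 g spin, supernatant was immunoblotted (anti-vinculin, anti-TPI, both 1:3000).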

The next data set relates to Staphylococcus. Particulars: cited from earlier work.
In data set [6] the target is T1, ENO2. The experiment in a line: Thermal shift assay, purified recombinant human ENO2. It is filed as binding. Particulars: concentration not stated in the sentence (Supplementary Fig. 6: 1 µM or 25 µM). In outline:
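Diluted and treated with test compound or vehicle in enolase assay buffer (10 mM KCl, 5 mM MgSO4, 100 mM triethanolamine, pH 7.4). Heated 50–90 °C for 3 min, spun 20,000 g for 10 min, supernatant ENO2 immunoblotted.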

Data set [7] concerns D423 ENO1-deleted glioma cells. The experiment in a line: Cell density. Particulars: 72 hours. The class given is cell-based, human. In outline:
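Cells were seeded at 1 × 10^4 cells/well in 96-well plates and treated the next day. They were then held either under hypoxia (0.1% O2, 5% CO2) or normoxia for 72 h. Cells were fixed in 10% formalin and stained with crystal violet. Dye was extracted with 10% acetic acid and absorbance read at 595 nm.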

The next data set deals with Salmonella. Particulars: cited from earlier work.
Data set [8] has as its system D423 ENO1-deleted glioma cells. The experiment in a line: 13C-1 glucose isotope tracing. The class given is cell-based, human. The settings on record: 10 μM; for conversion of 13C-1 glucose to 13C-3 glycerate: 72 hours. In outline: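 Glucose-free DMEM supplemented with 10 mM 13C-1 glucose; test compound at 10 μM. Media extracted with 80% methanol at −80 °C, centrifuged, lyophilised, redissolved in D2O and analysed by proton-decoupled 13C NMR. Glycerate was read as the peak at 64 ppm, also expressed as a ratio to 13C-3 lactate. Isogenic ENO1-rescued D423 cells served as comparison.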

Data set [9] relates to D423 ENO1-deleted glioma cells. The experiment in a line: Proliferation. It is filed as cell-based, human. In outline: (§2)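 Cells were seeded at 2 × 10^3 cells/well in 96-well plates and treated for 2 weeks across a concentration range. Medium was then refreshed, and Hoechst 33342 (total cells) plus YO-PRO-1 (apoptotic cells) were added at 1:1000 final dilution for 2 h at 37 °C. Wells were imaged and quantified by high-content imaging. Conditions were run in duplicate and expressed relative to vehicle.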

Data set [10] concerns Gli56 ENO1-deleted glioma cells. The experiment in a line: Proliferation. The class given is cell-based, human. The settings on record: Supplementary Fig. 9. In outline: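 Growth was followed by IncuCyte live-cell confluence imaging every 4 h. Initial seeding was 1.5 × 10^3 cells/well in 96-well plates, with duplicate replicates. Cells were cultured in DMEM with 10% FBS. ENO1-intact cell lines were used as comparators.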

In another data set the target is T2, Vinculin (Homo sapiens, UniProt P18206).
T2 sequence (P18206 1-1066 isoform P18206-2): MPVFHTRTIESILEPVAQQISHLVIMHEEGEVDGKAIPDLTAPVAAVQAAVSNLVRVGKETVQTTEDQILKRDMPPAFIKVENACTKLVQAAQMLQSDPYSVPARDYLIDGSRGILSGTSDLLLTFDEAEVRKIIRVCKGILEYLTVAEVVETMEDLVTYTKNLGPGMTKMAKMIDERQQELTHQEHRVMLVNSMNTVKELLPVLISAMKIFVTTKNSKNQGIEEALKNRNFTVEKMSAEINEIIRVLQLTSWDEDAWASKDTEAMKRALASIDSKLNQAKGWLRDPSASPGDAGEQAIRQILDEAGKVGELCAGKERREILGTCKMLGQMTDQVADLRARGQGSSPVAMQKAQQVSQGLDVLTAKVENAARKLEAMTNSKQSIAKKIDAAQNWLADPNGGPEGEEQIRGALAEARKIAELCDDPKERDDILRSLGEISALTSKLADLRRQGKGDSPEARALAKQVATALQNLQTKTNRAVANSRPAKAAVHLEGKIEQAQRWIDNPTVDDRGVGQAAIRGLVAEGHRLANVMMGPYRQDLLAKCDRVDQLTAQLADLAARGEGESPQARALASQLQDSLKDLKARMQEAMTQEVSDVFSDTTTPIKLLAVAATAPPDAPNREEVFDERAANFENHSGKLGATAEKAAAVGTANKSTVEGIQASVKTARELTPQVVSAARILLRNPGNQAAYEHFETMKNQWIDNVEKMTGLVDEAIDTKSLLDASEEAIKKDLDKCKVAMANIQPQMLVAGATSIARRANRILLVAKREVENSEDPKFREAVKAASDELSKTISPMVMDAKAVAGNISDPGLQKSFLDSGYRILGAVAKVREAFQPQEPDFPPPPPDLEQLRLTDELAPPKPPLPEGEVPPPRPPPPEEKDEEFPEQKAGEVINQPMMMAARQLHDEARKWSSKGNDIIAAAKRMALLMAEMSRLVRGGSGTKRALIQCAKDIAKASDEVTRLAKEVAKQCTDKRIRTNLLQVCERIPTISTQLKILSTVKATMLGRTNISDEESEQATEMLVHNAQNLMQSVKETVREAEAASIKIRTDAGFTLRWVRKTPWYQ
The experiment in a line: Thermal shift assay, internal control Vinculin. The class given is binding. The settings on record: cell lysates. In outline:
as §1

The test system of data set [11] is D423 ENO1-deleted glioma cells. The experiment in a line: Time course of ATP. The class given is cell-based, human.
Data set [12] is described as follows: Configurational stability in aqueous solution. It is filed as physicochemical.
The subject of data set [13] is D423 ENO1-rescued glioma cells. The experiment in a line: Proliferation. It is filed as cell-based, human. In outline:
as §2

The next data set deals with E. coli. The settings on record: cited from earlier work.
In another data set the test system is ENO1-intact glioma cells. The experiment in a line: Toxicity to ENO1-intact cells. Particulars: 10 μM, four days. It is filed as cell-based, human.
[14] abbreviates: 2 weeks, YO-PRO-1 positive cells.

Enolase (Homo sapiens, UniProt P09104), sequence (P09104 whole entry): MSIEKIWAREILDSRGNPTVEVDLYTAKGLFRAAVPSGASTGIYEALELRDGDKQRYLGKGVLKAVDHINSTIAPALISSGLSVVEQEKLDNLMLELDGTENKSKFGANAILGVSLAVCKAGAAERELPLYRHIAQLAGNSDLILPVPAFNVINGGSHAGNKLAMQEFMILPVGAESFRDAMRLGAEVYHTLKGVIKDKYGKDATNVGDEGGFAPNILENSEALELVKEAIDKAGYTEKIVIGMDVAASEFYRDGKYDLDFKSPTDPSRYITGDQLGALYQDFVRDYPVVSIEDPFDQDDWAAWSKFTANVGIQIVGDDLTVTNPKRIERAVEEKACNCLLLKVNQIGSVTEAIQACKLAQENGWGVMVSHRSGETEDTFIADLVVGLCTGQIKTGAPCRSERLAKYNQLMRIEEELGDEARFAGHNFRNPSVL
T1 sequence (P09104 whole entry): as above
Triosephosphate isomerase, sequence (P60174 whole entry): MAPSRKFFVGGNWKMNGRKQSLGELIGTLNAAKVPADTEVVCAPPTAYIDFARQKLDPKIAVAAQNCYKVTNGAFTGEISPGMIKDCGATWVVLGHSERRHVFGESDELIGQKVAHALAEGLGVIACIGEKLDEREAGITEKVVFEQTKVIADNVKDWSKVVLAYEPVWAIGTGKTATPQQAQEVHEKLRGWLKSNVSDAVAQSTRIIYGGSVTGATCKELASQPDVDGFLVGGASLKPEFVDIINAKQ
Enolase 2, sequence (P09104 whole entry): as the sequence (P09104 whole entry) above

Usually IC50 stands for the concentration that inhibits the measured activity by half. On to `O=C1C(P(=O)(O)O)CCN1O` (stereo not drawn) [deoxy-SF2312, 1-hydroxy-2-oxopyrrolidin-3-ylphosphonic acid], for which the “kinetics with respect to substrate 2-PGA” value at Enolase [1] (ENO2 (Fig. 1d)) is recorded as “clear competitive kinetics”. For the same compound, at Enolase [2] (read-out: IC50 as an enolase inhibitor), the 50% inhibitory concentration (IC50) was around 2000 nM.

In the case of `O=C1C(P(=O)(O)O)CC(O)N1O` (stereo not drawn) [SF2312, (1,5-dihydroxy-2-oxopyrrolidin-3-yl)phosphonic acid], the “kinetics with respect to substrate 2-PGA” value at Enolase [1] (ENO2, at IC50) is “non-competitive kinetics”; on Enolase [1] (ENO2, at higher concentrations of inhibitor), “competitive kinetics”. Also, the “type of inhibitor (on/off rate)” value with Enolase [2] (order of addition of inhibitor and substrate) is “slow-on/slow-off inhibitor”. Also, the “shift of the thermal melting curve of ENO2 in intact glioma cells” value on Enolase 2 is ~ 15 °C. For the same compound, the antibiotic activity result in the data set on fungi is on record as “no activity”; with Staphylococcus, “strong activity”; in the data set on Salmonella, “strong activity”; in the data set with E. coli, “weak activity”. Besides, on ENO2 [3], the “shift in the thermal denaturation of ENO2” value was ~ 9.5 °C. In addition, on ENO2 [3] (without inhibitor ~63 °C), the “melting temperature (Tm) of ENO2” value was ~ 72.5 °C. In addition, the “ratio of 3-PGA/PEP” value in data set [4] was “dramatic increase”. In addition, the “effect on thermal stability of Triosephosphate isomerase” value in [5] is reported as “Neither PhAH nor SF2312 affected the thermal stability”. On ENO2 [6], the “stabilization of recombinant human ENO2 (shift of thermal denaturation curve)” value was ~ 12 °C. In addition, the “concentrations at which cells were essentially eradicated” value in data set [7] (hypoxia (0.1% O2)) was above 6.25 µM. Besides, the eradication of cells entry in data set [7] (normoxia, 100 μM inhibitor) is reported as “no eradication was observed”. Further, the “conversion of 13C-1 glucose to 13C-3 glycerate” value in data set [8] was “dramatically increases”. For the same compound, the “glucose consumption and lactate production in media” value in data set [8] (four days, 13C-1 glucose, D423 and Gli56 ENO1 deleted cells) is “profound inhibition of glucose consumption”. The concentration inhibiting proliferation result in [9] (2 weeks treatment course) is recorded as “low μM range”; in data set [13] (2 weeks treatment course, ectopically re-expressing ENO1), “above 200 μM”. The “concentration at which induction of cell death starts” value in data set [9] (setting [14]) amounted to 12.5 µM. In [10], the “toxicity against Gli56 versus ENO1-intact cell lines” value was “selective toxicity”. At Vinculin, the “effect on thermal stability of Vinculin” value is “Neither PhAH nor SF2312 affected the thermal stability”. The “time after initiation of treatment at which declines in ATP occurred” value in [11] came to 8 h. Besides, the stability of stereocenters result in data set [12] was “both stereocenters underwent spontaneous epimerization”. Further, the “concentration at which induction of cell death is seen” value in [13] (setting [14]) came out at 400 µM. The toxicity result in the data set on ENO1-intact glioma cells was “non-toxic”.

For `O=C(CP(=O)(O)O)NO` [PhAH, Phosphonoacetohydroxamate, reference compound], at Enolase 2, the “shift of the thermal melting curve of ENO2 in intact glioma cells” value was ~ 6 °C. For the same compound, the “shift in the thermal denaturation of ENO2” value at ENO2 [3] is ~ 6 °C. In addition, the “effect on thermal stability of Triosephosphate isomerase” value in [5] is listed as “Neither PhAH nor SF2312 affected the thermal stability”. The “stabilization of recombinant human ENO2 (shift of thermal denaturation curve)” value on ENO2 [6] was ~ 6 °C. The “concentration at which potentiation of toxicity by hypoxia is evident” value in data set [7] (hypoxia vs normoxia) amounted to 200 µM. In addition, the “conversion of 13C-1 glucose to 13C-3 glycerate” value in [8] is “to a lesser extent”. Further, the “toxicity against Gli56 versus ENO1-intact cell lines” value in data set [10] is on record as “selective toxicity”. The “effect on thermal stability of Vinculin” value on Vinculin is recorded as “Neither PhAH nor SF2312 affected the thermal stability”.
